Laboratory results as given in ChEMBL document CHEMBL1649572, “Synergistic interaction between silver nanoparticles and membrane-permeabilizing antimicrobial peptides” (Antimicrob Agents Chemother, 2009).
In brackets after ≈: the same amount, converted by molar mass. Square brackets hold non-standard residues; d marks the D form. Peptide text beside a SMILES is read from it. * marks the point of attachment. Orn = NCCC[C@H](N)C(=O)O; NHCH2CH2OH = OCCN*; For = O=C*

How the values were obtained:
Kocuria rhizophila [1] = experiment: Antibacterial activity against Kocuria rhizophila DSM 348 in presence of silver nitrate; type: functional
Outline: (§1)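 Two-dimensional (checkerboard) microdilution: AgNO3 or carbon-matrix-stabilized silver nanoparticles (mean diameter 25 nm) crossed with a membrane-active antimicrobial peptide, in salt-free Luria/Miller bouillon. Nanoparticles dissolved in 8 mM Tris/HCl pH 7.6 with 150 mM NaCl. MICs taken alone and in combination; FIC index = MIC(A with B)/MIC(A alone) + MIC(B with A)/MIC(B alone). <0.5 synergy, 0.5–2.0 additive, >2.0 antagonism.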

Enterobacter helveticus [2] = experiment: microbe, parasite or virus in culture; type: functional; settings: Franconibacter helveticus, DSM 18396
Pseudomonas fluorescens [3] = experiment: Antibacterial activity against Pseudomonas fluorescens DSM 50090 in presence of silver nitrate; type: functional; outline: as §1
Escherichia coli [4] = experiment: microbe, parasite or virus in culture; type: functional; settings: DSM 498
Bacillus subtilis [5] = experiment: microbe, parasite or virus in culture; type: functional; settings: DSM 347
Pseudomonas fluorescens [6] = experiment: microbe, parasite or virus in culture; type: functional; settings: DSM 50090
Proteus myxofaciens [7] = experiment: microbe, parasite or virus in culture; type: functional; settings: DSM 4482
Aeromonas bestiarum [8] = experiment: microbe, parasite or virus in culture; type: functional; settings: DSM 13956
[9] = Toxicity in human erythrocytes assessed as hemolysis by serial dilution method
[10] = tested on: Acinetobacter calcoaceticus; experiment: microbe, parasite or virus in culture; type: functional; settings: DSM 586
Micrococcus luteus [11] = experiment: microbe, parasite or virus in culture; type: functional; settings: DSM 1790
Bacillus subtilis [12] = experiment: Antibacterial activity against Bacillus subtilis DSM 347 in presence of silver nanoparticles; type: functional; outline: as §1
Bacillus subtilis [13] = experiment: Antibacterial activity against Bacillus subtilis DSM 347 in presence of silver nitrate; type: functional; outline: as §1
Escherichia coli [14] = experiment: Antibacterial activity against Escherichia coli DSM 498 in presence of silver nanoparticles; type: functional; outline: as §1
Kocuria rhizophila [15] = experiment: Antibacterial activity against Kocuria rhizophila DSM 348 in presence of silver nanoparticles; type: functional; outline: as §1
Kocuria rhizophila [16] = experiment: microbe, parasite or virus in culture; type: functional; settings: DSM 348
Pseudomonas fluorescens [17] = experiment: Antibacterial activity against Pseudomonas fluorescens DSM 50090 in presence of silver nanoparticles; type: functional; outline: as §1
Escherichia coli [18] = experiment: Antibacterial activity against Escherichia coli DSM 498 in presence of silver nitrate; type: functional; outline: as §1
Micrococcus luteus [19] = experiment: Antibacterial activity against Micrococcus luteus DSM 1790 in presence of silver nitrate; type: functional; outline: as §1
Micrococcus luteus [20] = experiment: Antibacterial activity against Micrococcus luteus DSM 1790 in presence of silver nanoparticles; type: functional; outline: as §1
Enterobacter helveticus [21] = experiment: Antibacterial activity against Enterobacter helveticus DSM 18396 in presence of silver nanoparticles; type: functional, Franconibacter helveticus; outline: as §1
Aeromonas bestiarum [22] = experiment: Antibacterial activity against Aeromonas bestiarum DSM 13956 in presence of silver nanoparticles; type: functional; outline: as §1
Enterobacter helveticus [23] = experiment: Antibacterial activity against Enterobacter helveticus DSM 18396 in presence of silver nitrate; type: functional, Franconibacter helveticus; outline: as §1
[24] = tested on: Acinetobacter calcoaceticus; experiment: Antibacterial activity against Acinetobacter calcoaceticus DSM 586 in presence of silver nitrate; type: functional; outline: as §1
Proteus myxofaciens [25] = experiment: Antibacterial activity against Proteus myxofaciens DSM 4482 in presence of silver nitrate; type: functional; outline: as §1
Proteus myxofaciens [26] = experiment: Antibacterial activity against Proteus myxofaciens DSM 4482 in presence of silver nanoparticles; type: functional; outline: as §1
Aeromonas bestiarum [27] = experiment: Antibacterial activity against Aeromonas bestiarum DSM 13956 in presence of silver nitrate; type: functional; outline: as §1
Aeromonas bestiarum [28] = settings: DSM 13956
[29] = tested on: Acinetobacter calcoaceticus; settings: DSM 586
Micrococcus luteus [30] = settings: DSM 1790
Enterobacter helveticus [31] = settings: Franconibacter helveticus; DSM 18396
Pseudomonas fluorescens [32] = settings: DSM 50090
Proteus myxofaciens [33] = settings: DSM 4482
Escherichia coli [34] = settings: DSM 498
Kocuria rhizophila [35] = settings: DSM 348
Bacillus subtilis [36] = settings: DSM 347

Compound | fractional inhibitory concentration index (FICI) (Kocuria rhizophila [1]) | MIC (Enterobacter helveticus [2]) | fractional inhibitory concentration index (FICI) (Pseudomonas fluorescens [3]) | MIC (Escherichia coli [4]) | MIC (Bacillus subtilis [5]) | MIC (Pseudomonas fluorescens [6]) | MIC (Proteus myxofaciens [7]) | MIC (Aeromonas bestiarum [8]) | HC50 ([9]; human erythrocytes) | MIC [10] | MIC (Micrococcus luteus [11]) | fractional inhibitory concentration index (FICI) (Bacillus subtilis [12]) | fractional inhibitory concentration index (FICI) (Bacillus subtilis [13]) | fractional inhibitory concentration index (FICI) (Escherichia coli [14]) | fractional inhibitory concentration index (FICI) (Kocuria rhizophila [15]) | MIC (Kocuria rhizophila [16]) | fractional inhibitory concentration index (FICI) (Escherichia coli [18]) | fractional inhibitory concentration index (FICI) (Micrococcus luteus [19]) | fractional inhibitory concentration index (FICI) (Micrococcus luteus [20]) | fractional inhibitory concentration index (FICI) [24] | also measured
CC(=O)NC(C)(C)C(=O)N1CCC[C@H]1C(=O)NC(C)(C)C(=O)N[C@@H](C)C(=O)NC(C)(C)C(=O)N[C@@H](C)C(=O)N[C@@H](CCC(N)=O)C(=O)NC(C)(C)C(=O)N[C@H](C(=O)NC(C)(C)C(=O)NCC(=O)N[C@@H](CC(C)C)C(=O)NC(C)(C)C(=O)N1CCC[C@H]1C(=O)N[C@H](C(=O)NC(C)(C)C(=O)NC(C)(C)C(=O)N[C@@H](CCC(=O)O)C(=O)N[C@@H](CCC(N)=O)C(=O)N[C@H](CO)Cc1ccccc1)C(C)C)C(C)C [ALAMETHICIN] | 1 | 256 µg/mL (≈ 130 µM) | 1 | 256 µg/mL (≈ 130 µM) | 8 µg/mL (≈ 4.07 µM) | 128 µg/mL (≈ 65.2 µM) | 256 µg/mL (≈ 130 µM) | 256 µg/mL (≈ 130 µM) | 17.9 µg/mL | 256 µg/mL (≈ 130 µM) | 8 µg/mL (≈ 4.07 µM) | 0.88 | 1 | 0.5 | 1 | 8 µg/mL (≈ 4.07 µM) | 0.5 | – | – | – | fractional inhibitory concentration index (FICI) (Pseudomonas fluorescens [17]): 1
CC(C)C[C@@H](NC(=O)[C@H](C)NC(=O)CNC(=O)[C@@H](NC=O)C(C)C)C(=O)N[C@@H](C)C(=O)N[C@@H](C(=O)N[C@H](C(=O)N[C@@H](C(=O)N[C@@H](Cc1c[nH]c2ccccc12)C(=O)N[C@H](CC(C)C)C(=O)N[C@@H](Cc1c[nH]c2ccccc12)C(=O)N[C@H](CC(C)C)C(=O)N[C@@H](Cc1c[nH]c2ccccc12)C(=O)N[C@H](CC(C)C)C(=O)N[C@@H](Cc1c[nH]c2ccccc12)C(=O)NCCO)C(C)C)C(C)C)C(C)C [GRAMICIDIN A] (For-VGA[dL]A[dV]V[dV]W[dL]W[dL]W[dL]W-NHCH2CH2OH) | 0.79 | > 128 µg/mL | – | > 128 µg/mL | 1 µg/mL (≈ 0.531 µM) | > 128 µg/mL | > 128 µg/mL | > 128 µg/mL | 2.3 µg/mL | > 128 µg/mL | 1 µg/mL (≈ 0.531 µM) | 0.94 | 0.42 | – | 1.04 | 1 µg/mL (≈ 0.531 µM) | – | 0.88 | 1.04 | – | –
CC(C)C[C@@H]1NC(=O)[C@H](CCCN)NC(=O)[C@H](C(C)C)NC(=O)[C@@H]2CCCN2C(=O)[C@@H](Cc2ccccc2)NC(=O)[C@H](CC(C)C)NC(=O)[C@H](CCCN)NC(=O)[C@H](C(C)C)NC(=O)[C@@H]2CCCN2C(=O)[C@@H](Cc2ccccc2)NC1=O [GRAMICIDIN S] (cyclo(L[dF]PV[Orn]L[dF]PV[Orn])) | 0.92 | 4 µg/mL (≈ 3.5 µM) | 0.67 | 8 µg/mL (≈ 7.01 µM) | 2 µg/mL (≈ 1.75 µM) | 16 µg/mL (≈ 14 µM) | 16 µg/mL (≈ 14 µM) | 32 µg/mL (≈ 28 µM) | 10.1 µg/mL | 16 µg/mL (≈ 14 µM) | 2 µg/mL (≈ 1.75 µM) | 0.77 | 0.73 | 0.56 | 0.83 | 4 µg/mL (≈ 3.5 µM) | 0.83 | 0.92 | 1.25 | 0.77 | fractional inhibitory concentration index (FICI) (Enterobacter helveticus [21]): 0.44; fractional inhibitory concentration index (FICI) (Aeromonas bestiarum [22]): 0.63; fractional inhibitory concentration index (FICI) (Enterobacter helveticus [23]): 0.32; fractional inhibitory concentration index (FICI) (Pseudomonas fluorescens [17]): 0.48; fractional inhibitory concentration index (FICI) (Proteus myxofaciens [25]): 0.63; fractional inhibitory concentration index (FICI) (Proteus myxofaciens [26]): 0.38; fractional inhibitory concentration index (FICI) (Aeromonas bestiarum [27]): 0.53
H-GIGKFLHSAKKFGKAFVGEIMNS-OH [MAGAININ 2] | 0.67 | 8 µg/mL | – | 16 µg/mL | 16 µg/mL | > 256 µg/mL | > 256 µg/mL | > 256 µg/mL | 202 µg/mL | 16 µg/mL | 16 µg/mL | 0.67 | 0.69 | 0.86 | 0.96 | 16 µg/mL | 1 | 1.02 | 1.04 | 0.79 | fractional inhibitory concentration index (FICI) (Enterobacter helveticus [21]): 0.59; fractional inhibitory concentration index (FICI) (Enterobacter helveticus [23]): 0.71
H-GMASKAGAIAGKIAKVALKAL-NH2 | 1.08 | 8 µg/mL | – | 8 µg/mL | 8 µg/mL | > 256 µg/mL | > 256 µg/mL | > 256 µg/mL | 165 µg/mL | 8 µg/mL | 4 µg/mL | 0.71 | 0.92 | 1 | 1.01 | 8 µg/mL | 0.67 | 0.71 | 1 | 1.08 | fractional inhibitory concentration index (FICI) (Enterobacter helveticus [21]): 0.57; fractional inhibitory concentration index (FICI) (Enterobacter helveticus [23]): 0.71
POLYMYXIN B [listing 1 of 2 here] | – | – | – | – | – | – | – | – | – | – | – | – | – | – | – | – | – | – | – | – | HC50 ([9]; erythrocyte): 210.7 µg/mL
POLYMYXIN B [listing 2 of 2 here] | 0.83 | – | 0.56 | – | – | – | – | – | – | – | – | 0.96 | 0.59 | 0.38 | 0.61 | – | 0.38 | 0.58 | 0.96 | 0.83 | fractional inhibitory concentration index (FICI) (Enterobacter helveticus [21]; Franconibacter helveticus): 0.38; MIC (Aeromonas bestiarum [28]): 16 µg/mL; MIC [29]: 1 µg/mL; fractional inhibitory concentration index (FICI) (Aeromonas bestiarum [22]): 0.39; MIC (Micrococcus luteus [30]): 4 µg/mL; MIC (Enterobacter helveticus [31]): 1 µg/mL; fractional inhibitory concentration index (FICI) (Enterobacter helveticus [23]; Franconibacter helveticus): 0.29; fractional inhibitory concentration index (FICI) (Pseudomonas fluorescens [17]): 0.27; fractional inhibitory concentration index (FICI) (Proteus myxofaciens [25]): 0.23; fractional inhibitory concentration index (FICI) (Proteus myxofaciens [26]): 0.23; fractional inhibitory concentration index (FICI) (Aeromonas bestiarum [27]): 0.5; MIC (Pseudomonas fluorescens [32]): 128 µg/mL; MIC (Proteus myxofaciens [33]): 16 µg/mL; MIC (Escherichia coli [34]): 1 µg/mL; MIC (Kocuria rhizophila [35]): 16 µg/mL; MIC (Bacillus subtilis [36]): 8 µg/mL
